Test results: ChEMBL document CHEMBL3351780, “Novel hybrids of metronidazole and quinolones: synthesis, bioactive evaluation, cytotoxicity, preliminary antimicrobial mechanism and effect of metal ions on their transportation by human serum albumin” (Eur J Med Chem, 2014)
In brackets after ≈: the same amount, converted by molar mass.

Key:
Bacillus spizizenii = test: Antibacterial activity against Bacillus subtilis ATCC 6633 by two-fold serial dilution method; type: functional
Summary of the method: (§1)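 Standard two-fold serial dilution in 96-well microtest plates following NCCLS. Top dilutions printed as 32, 16, 8, 4, 2, 1, 0.5 ug/mL. Wells inoculated and held at 37 °C for 24 h. Growth judged visually and by spectrophotometer, in triplicate. MIC is the lowest concentration giving complete growth inhibition.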

Pichia norvegensis = test: Antifungal activity against Candida mycoderma after 24 hrs by microbroth dilution method; type: functional
Staphylococcus aureus [1] = test: Antibacterial activity against methicillin-resistant Staphylococcus aureus N315 by two-fold serial dilution method; type: functional
Summary of the method: (§2)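 MIC read as the lowest concentration giving complete growth inhibition. Two-fold serial dilutions were made in 96-well plates following NCCLS, giving a series down to 0.5 µg/mL (…32, 16, 8, 4, 2, 1, 0.5). Plates were inoculated and incubated at 37 °C for 24 h. A DMSO-with-inoculum control without drug was included. Growth was monitored visually and spectrophotometrically, in triplicate.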

Candida albicans = test: Antifungal activity against Candida albicans ATCC 76615 after 24 hrs by microbroth dilution method; type: functional; details: ATCC 76615, 24 h
Summary of the method: (§3)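 Spore suspension prepared in sterile distilled water from one-day-old cultures on Sabouraud agar, final 1-5 x 10^3 spores/mL. Compounds were serially diluted in RPMI 1640 to give eleven dilutions. Incubation at 35 °C for 24 h. Growth read visually and spectrophotometrically, in triplicate. MIC is the lowest concentration with complete inhibition.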

Pseudomonas aeruginosa = test: Antibacterial activity against Pseudomonas aeruginosa by two-fold serial dilution method; type: functional; summary of the method: as §1
Streptococcus pneumoniae = test: Antibacterial activity against Streptococcus pneumoniae by two-fold serial dilution method; type: functional; summary of the method: as §1
Escherichia coli = test: Antibacterial activity against Escherichia coli DH52 by two-fold serial dilution method; type: functional; summary of the method: as §1
Micrococcus luteus = test: Antibacterial activity against Micrococcus luteus by two-fold serial dilution method; type: functional; summary of the method: as §1
Staphylococcus aureus [2] = test: Antibacterial activity against Staphylococcus aureus ATCC 25923 by two-fold serial dilution method; type: functional; summary of the method: as §1
Cyberlindnera jadinii = test: Antifungal activity against Candida utilis after 24 hrs by microbroth dilution method; type: functional; details: Williopsis jadinii; summary of the method: as §3
Shigella dysenteriae = test: Antibacterial activity against Shigella dysenteriae by two-fold serial dilution method; type: functional; summary of the method: as §2
[3] = Antibacterial activity against Eberthella typhosa by two-fold serial dilution method; type: functional; summary of the method: as §2
Saccharomyces cerevisiae = test: Antifungal activity against Saccharomyces cerevisiae after 24 hrs by microbroth dilution method; type: functional; summary of the method: as §3
Aspergillus flavus = test: Antifungal activity against Aspergillus flavus ATCC 96918 after 24 hrs by microbroth dilution method
[4] = Aqueous solubility of the compound by UV-spectrophotometry; type: physicochemical
[5] = Octanol-water partition co-efficient, log P of the compound by shake flask method; type: physicochemical
[6] = Dissociation constant, pKa of the compound by UV-spectroscopy; type: physicochemical
Summary of the method: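 DMSO stock at 4.0 × 10^-3 mol/L added to 2 mL of buffer, then shaken 10 min at room temperature. Buffers were acetate (pH 4.0–5.0), MES (5.5–6.5), HEPES (7.0–8.0) and CHES (8.5–9.4), each from 500 mM stocks. Scans ran 210–400 nm and were normalized. Absolute differences from the acid spectrum were summed at 244 and 308 nm, plotted against pH and fitted to obtain pKa.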

[7] = Cytotoxicity against human A549 cells assessed as cell viability at 256 ug/ml after 24 hrs by CCK-8 assay; type: cell-based; details: read-out: Activity
Summary of the method: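 A549 cells were plated and allowed to attach for 24 h, then medium with the compound was added. The compound came from DMSO stocks diluted in medium to 8, 16, 32, 64, 128 and 256 µg/mL. Cells were kept at 37 °C in 5% CO2. Viability was read by CCK-8 absorbance at 450 nm against a drug-free control, three replicates.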

| SMILES | MIC (Bacillus spizizenii) [µg/mL] | MIC (Pichia norvegensis) [µg/mL] | MIC (Staphylococcus aureus [1]) [µg/mL] | MIC (Candida albicans) [µg/mL] | MIC (Pseudomonas aeruginosa) [µg/mL] | MIC (Streptococcus pneumoniae) [µg/mL] | MIC (Escherichia coli) [µg/mL] | MIC (Micrococcus luteus) [µg/mL] | MIC (Staphylococcus aureus [2]) [µg/mL] | MIC (Cyberlindnera jadinii) [µg/mL] | MIC (Shigella dysenteriae) [µg/mL] | MIC [3] [µg/mL] | MIC (Saccharomyces cerevisiae) [µg/mL] | MIC (Aspergillus flavus) [µg/mL] | solubility [4] [µg/mL] | logP [5] | pKa [6] | viability at 24 h, 256 ug/ml [7] [%] |
| --- | --- | --- | --- | --- | --- | --- | --- | --- | --- | --- | --- | --- | --- | --- | --- | --- | --- | --- |
| O=C(O)c1cn(CC(O)Cn2cnc([N+](=O)[O-])c2)c2cc(C(F)(F)F)ccc2c1=O (configuration not stated) | 4 (≈ 9.38 µM) | 128 (≈ 300 µM) | 4 (≈ 9.38 µM) | 128 (≈ 300 µM) | 8 (≈ 18.8 µM) | 16 (≈ 37.5 µM) | 2 (≈ 4.69 µM) | 8 (≈ 18.8 µM) | 4 (≈ 9.38 µM) | 128 (≈ 300 µM) | 4 (≈ 9.38 µM) | 4 (≈ 9.38 µM) | 32 (≈ 75.1 µM) |  |  |  |  |  |
| CCOC(=O)c1cn(CC2CO2)c2c(F)cccc2c1=O (racemic) | 32 (≈ 110 µM) | 64 (≈ 220 µM) |  |  |  |  |  |  |  | 512 (≈ 1760 µM) |  | 2 (≈ 6.87 µM) |  | 512 (≈ 1760 µM) |  |  |  |  |
| Cc1ccc2c(c1)c(=O)c(C(=O)O)cn2CC(O)Cn1c([N+](=O)[O-])cnc1C (configuration not stated) | 8 (≈ 20.7 µM) | 256 (≈ 663 µM) | 4 (≈ 10.4 µM) | 16 (≈ 41.4 µM) | 2 (≈ 5.18 µM) | 4 (≈ 10.4 µM) | 1 (≈ 2.59 µM) | 1 (≈ 2.59 µM) | 8 (≈ 20.7 µM) | 512 (≈ 1330 µM) | 8 (≈ 20.7 µM) | 8 (≈ 20.7 µM) | 2 (≈ 5.18 µM) |  | 390 (≈ 1010 µM) | -0.03 | 6.43 | > 83 |
| Cc1ccc2c(c1)c(=O)c(C(=O)O)cn2CC(O)Cn1cnc([N+](=O)[O-])c1 (configuration not stated) | 1 (≈ 2.69 µM) | 64 (≈ 172 µM) | 8 (≈ 21.5 µM) | 16 (≈ 43 µM) | 1 (≈ 2.69 µM) | 32 (≈ 85.9 µM) | 16 (≈ 43 µM) | 8 (≈ 21.5 µM) | 0.5 (≈ 1.34 µM) | 256 (≈ 688 µM) | 4 (≈ 10.7 µM) | 4 (≈ 10.7 µM) | 4 (≈ 10.7 µM) |  |  |  |  | > 83 |
| O=C(O)c1cn(CC(O)Cn2cnc([N+](=O)[O-])c2)c2c(F)cc(F)cc2c1=O (configuration not stated) | 8 (≈ 20.3 µM) | 64 (≈ 162 µM) | 16 (≈ 40.6 µM) | 16 (≈ 40.6 µM) | 32 (≈ 81.2 µM) | 16 (≈ 40.6 µM) | 32 (≈ 81.2 µM) | 8 (≈ 20.3 µM) | 16 (≈ 40.6 µM) | 256 (≈ 649 µM) | 32 (≈ 81.2 µM) | 32 (≈ 81.2 µM) | 256 (≈ 649 µM) |  |  |  |  |  |
| O=C(O)c1cn(CC(O)Cn2cnc([N+](=O)[O-])c2)c2ccc(F)cc2c1=O (configuration not stated) | 16 (≈ 42.5 µM) | 256 (≈ 680 µM) | 8 (≈ 21.3 µM) | 64 (≈ 170 µM) | 8 (≈ 21.3 µM) | 8 (≈ 21.3 µM) | 8 (≈ 21.3 µM) | 16 (≈ 42.5 µM) | 16 (≈ 42.5 µM) | 128 (≈ 340 µM) | 8 (≈ 21.3 µM) | 8 (≈ 21.3 µM) | 64 (≈ 170 µM) |  |  |  |  |  |
| O=C(O)c1cn(CC(O)Cn2cnc([N+](=O)[O-])c2)c2c(F)cccc2c1=O (configuration not stated) | 4 (≈ 10.6 µM) | 128 (≈ 340 µM) | 4 (≈ 10.6 µM) | 128 (≈ 340 µM) | 8 (≈ 21.3 µM) | 32 (≈ 85 µM) | 4 (≈ 10.6 µM) | 4 (≈ 10.6 µM) | 16 (≈ 42.5 µM) | 512 (≈ 1360 µM) | 8 (≈ 21.3 µM) | 32 (≈ 85 µM) | 64 (≈ 170 µM) |  |  |  |  |  |
| Cc1ncc([N+](=O)[O-])n1CC(O)Cn1cc(C(=O)O)c(=O)c2cccc(F)c21 (configuration not stated) | 16 (≈ 41 µM) | 512 (≈ 1310 µM) | 4 (≈ 10.2 µM) | 256 (≈ 656 µM) | 2 (≈ 5.12 µM) | 32 (≈ 82 µM) | 4 (≈ 10.2 µM) | 4 (≈ 10.2 µM) | 8 (≈ 20.5 µM) | 256 (≈ 656 µM) | 8 (≈ 20.5 µM) | 4 (≈ 10.2 µM) | 64 (≈ 164 µM) |  | 390 (≈ 999 µM) | -0.13 | 5.12 |  |
| Cc1ncc([N+](=O)[O-])n1CC(O)Cn1cc(C(=O)O)c(=O)c2cc(Cl)cc(Cl)c21 (configuration not stated) | 8 (≈ 18.1 µM) | 256 (≈ 580 µM) | 32 (≈ 72.5 µM) | 128 (≈ 290 µM) | 8 (≈ 18.1 µM) | 16 (≈ 36.3 µM) | 32 (≈ 72.5 µM) | 16 (≈ 36.3 µM) | 16 (≈ 36.3 µM) | 256 (≈ 580 µM) | 16 (≈ 36.3 µM) | 32 (≈ 72.5 µM) | 64 (≈ 145 µM) |  | 350 (≈ 793 µM) | 0.22 | 5.26 |  |
| CCOC(=O)c1cn(CC(O)Cn2c([N+](=O)[O-])cnc2C)c2cc(C(F)(F)F)ccc2c1=O (racemic) | 16 (≈ 34.2 µM) | 32 (≈ 68.3 µM) | 8 (≈ 17.1 µM) | 8 (≈ 17.1 µM) | 8 (≈ 17.1 µM) |  | 2 (≈ 4.27 µM) | 4 (≈ 8.54 µM) | 4 (≈ 8.54 µM) | 128 (≈ 273 µM) | 2 (≈ 4.27 µM) | 4 (≈ 8.54 µM) | 8 (≈ 17.1 µM) |  |  |  |  |  |
